The target of experiment [1] is T1, Prostaglandin G/H synthase 1 (Ovis aries) (UniProt P05979).
T1 sequence (whole entry): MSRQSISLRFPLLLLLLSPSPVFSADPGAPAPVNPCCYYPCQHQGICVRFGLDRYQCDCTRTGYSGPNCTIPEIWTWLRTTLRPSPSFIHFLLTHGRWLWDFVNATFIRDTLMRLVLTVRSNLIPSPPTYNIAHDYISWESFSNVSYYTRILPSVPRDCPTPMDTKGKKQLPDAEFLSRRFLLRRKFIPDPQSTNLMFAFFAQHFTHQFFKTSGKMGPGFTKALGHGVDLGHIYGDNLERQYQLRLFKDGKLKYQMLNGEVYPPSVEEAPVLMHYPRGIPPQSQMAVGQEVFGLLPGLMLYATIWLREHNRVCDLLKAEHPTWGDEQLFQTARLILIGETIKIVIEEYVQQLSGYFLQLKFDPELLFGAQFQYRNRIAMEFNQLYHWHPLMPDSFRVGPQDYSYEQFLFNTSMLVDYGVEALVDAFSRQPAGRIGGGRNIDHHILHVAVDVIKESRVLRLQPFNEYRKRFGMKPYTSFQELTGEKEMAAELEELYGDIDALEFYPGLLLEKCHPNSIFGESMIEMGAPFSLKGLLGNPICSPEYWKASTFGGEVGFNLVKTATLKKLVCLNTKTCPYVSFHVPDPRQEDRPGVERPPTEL
The experiment is described as follows: Inhibition of purified ovine COX-1 assessed as residual activity by measuring formation of 12-HHT from arachidonic acid preincubated at 10 uM for 5 mins before substrate addition measured after 5 mins by HPLC analysis relative to control; values are per cent of control.

For experiment [2], the target named is T2, Polyunsaturated fatty acid lipoxygenase ALOX12 (Homo sapiens, UniProt P18054).
T2 sequence (P18054 whole entry): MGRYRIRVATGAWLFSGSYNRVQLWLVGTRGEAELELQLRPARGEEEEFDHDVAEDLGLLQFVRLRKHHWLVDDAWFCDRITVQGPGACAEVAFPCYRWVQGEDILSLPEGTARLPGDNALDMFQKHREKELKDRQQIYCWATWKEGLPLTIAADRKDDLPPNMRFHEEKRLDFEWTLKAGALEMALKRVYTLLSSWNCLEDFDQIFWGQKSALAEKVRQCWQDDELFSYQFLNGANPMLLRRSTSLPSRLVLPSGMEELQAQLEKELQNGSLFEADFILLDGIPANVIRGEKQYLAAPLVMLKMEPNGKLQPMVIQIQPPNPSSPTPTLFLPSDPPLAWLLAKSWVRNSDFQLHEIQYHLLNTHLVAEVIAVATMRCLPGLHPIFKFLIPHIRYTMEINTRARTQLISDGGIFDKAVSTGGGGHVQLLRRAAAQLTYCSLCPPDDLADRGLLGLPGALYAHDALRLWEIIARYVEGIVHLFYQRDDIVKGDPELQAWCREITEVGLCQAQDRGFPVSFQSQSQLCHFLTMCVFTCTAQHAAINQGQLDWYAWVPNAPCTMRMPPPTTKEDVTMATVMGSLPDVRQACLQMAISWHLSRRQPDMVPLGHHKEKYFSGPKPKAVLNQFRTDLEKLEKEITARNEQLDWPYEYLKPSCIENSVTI
The experiment in a line: Inhibition of 12-LO in human neutrophils.

For experiment [3], the target named is T3, Prostaglandin E synthase (Homo sapiens) (UniProt O14684).
T3 sequence (whole entry): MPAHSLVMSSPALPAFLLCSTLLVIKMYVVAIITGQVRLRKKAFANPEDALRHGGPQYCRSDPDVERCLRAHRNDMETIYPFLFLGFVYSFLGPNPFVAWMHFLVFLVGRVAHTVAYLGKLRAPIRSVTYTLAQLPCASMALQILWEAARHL
The experiment is described as follows: (§1) Inhibition of mPGES1-mediated PGE2 formation in LPS-stimulated human monocytes preincubated for 15 mins before arachidonic acid substrate addition measured after 30 mins by UPLC-MS/MS analysis. Type of experiment: cell-based. Put shortly:
(§2)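 Fresh human monocytes (adherence-isolated, >85% CD14+; 5 × 10⁶/well) primed with LPS 1 μg/mL for 24 h. Washed, 15 min preincubation, then 2.5 μM A23187 plus 20 μM arachidonic acid for 30 min. Eicosanoids extracted and measured by UPLC-MS/MS, normalized to PGB1 as relative intensities. Two to three independent experiments.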

Another experiment concerns the target T4, Prostaglandin E synthase (Homo sapiens, UniProt O14684).
T4 sequence (O14684 whole entry): T3 sequence (whole entry)
Described as §1. In kind it is cell-based. Put shortly:
as §2

The subject of experiment [4] is Mus musculus. The experiment in a line: Antiinflammatory activity in zymosan-induced peritonitis CD1 mouse model assessed as suppression of LTC4 level at 10 mg/kg, ip administered 30 mins before challenge measured 30 mins post zymosan challenge relative to control. In kind it is functional. The note with it: route intraperitoneal. In short, it runs like this: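 Male CD-1 mice (33−39 g, 8−9 weeks; n = 5−11 per group) dosed ip in 0.5 mL 0.9% saline with 2% DMSO 30 min before ip zymosan (0.5 mL of 2 mg/mL in saline). Killed by CO2 30 min after zymosan, peritoneum lavaged with 3 mL cold PBS pH 7.4. Cysteinyl-LTs in exudate supernatant by enzyme immunoassay; % inhibition vs vehicle.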

Experiment [5] has as its system Mus musculus. The experiment is described as follows: Antiinflammatory activity in zymosan-induced peritonitis CD1 mouse model assessed as suppression of LTB4 level at 10 mg/kg, ip administered 30 mins before challenge measured 4 hrs post zymosan challenge relative to control.
Experiment [6] addresses Prostaglandin G/H synthase 1 (Homo sapiens, UniProt P23219). The experiment is described as follows: Inhibition of COX1-mediated […] in human platelets assessed as residual activity by measuring formation of 12-HHT from arachidonic acid preincubated at 10 uM for 5 mins measured after 5 mins by RP-HPLC analysis relative to control; values are per cent of control.

For the next experiment, the system named is Monocyte. The experiment is described as follows: Inhibition of 11-HETE formation in LPS-stimulated human monocytes preincubated for 15 mins before arachidonic acid substrate addition measured after 30 mins by UPLC-MS/MS analysis. Type of experiment: functional, cell-based. Put shortly: as §2

In general, residual activity refers to the signal under treatment as a percentage of the control signal. By IC50 is commonly meant the concentration needed to halve the response being measured. What is called inhibition in vivo is the share of the control response that was lost under treatment.

Calls of active or inactive are those of the source. The rule behind the calls is not given here. Where only a bound is given, the exact number is not on record here.

Sequence of Prostaglandin G/H synthase 1 (P23219 whole entry): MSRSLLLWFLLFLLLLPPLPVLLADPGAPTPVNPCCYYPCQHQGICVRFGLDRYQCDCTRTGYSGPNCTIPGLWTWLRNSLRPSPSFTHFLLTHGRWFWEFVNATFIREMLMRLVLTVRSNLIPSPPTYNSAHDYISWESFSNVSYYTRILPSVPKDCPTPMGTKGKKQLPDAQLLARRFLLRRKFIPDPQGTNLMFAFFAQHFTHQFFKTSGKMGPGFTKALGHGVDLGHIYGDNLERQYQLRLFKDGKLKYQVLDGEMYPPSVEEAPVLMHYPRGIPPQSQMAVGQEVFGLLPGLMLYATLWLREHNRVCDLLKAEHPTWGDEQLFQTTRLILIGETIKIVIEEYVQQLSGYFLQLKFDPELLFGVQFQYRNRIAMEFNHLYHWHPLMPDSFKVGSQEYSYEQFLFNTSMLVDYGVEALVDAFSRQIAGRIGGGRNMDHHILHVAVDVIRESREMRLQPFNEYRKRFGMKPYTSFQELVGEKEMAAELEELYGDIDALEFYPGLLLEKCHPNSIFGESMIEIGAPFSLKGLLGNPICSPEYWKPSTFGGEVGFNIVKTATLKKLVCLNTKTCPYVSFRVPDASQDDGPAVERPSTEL

Regarding `COc1cc(/C=C/C(=O)/C=C/c2cc(CC=C(C)C)c(O)c(OC)c2)cc(CC=C(C)C)c1O`, the residual activity in experiment [1] stood at 78.7%.
In experiment [2], `COc1cc(/C=C/c2cc(-c3ccc(O)c(OC)c3)[nH]n2)ccc1O` displayed a half-inhibitory concentration (IC50) of 7.7 µM. Besides, the inhibition entry in experiment [3] is “Active”.
`COc1cc(/C=C/c2cc(/C=C/c3cc(CC=C(C)C)c(O)c(OC)c3)[nH]n2)cc(CC=C(C)C)c1O`: the IC50 on Prostaglandin E synthase is more than 10 µM. The inhibition in vivo at 10 mg/kg with Mus musculus [4] is 92%; in the experiment on Mus musculus [5] it was 61%.
As to `COc1cc(/C=C/C(=O)CC(=O)/C=C/c2cc(CC=C(C)C)c(O)c(OC)c2)cc(CC=C(C)C)c1O`, the residual activity in experiment [1] amounted to 80.2%.
`COc1cc(/C=C/c2cc(/C=C/c3ccc(O)c(OC)c3)[nH]n2)ccc1O` [CURCUMIN PYRAZOLE] showed an IC50 in experiment [2] of 7.3 µM. In addition, in experiment [3], the inhibition entry is “Active”. Also, the residual activity in experiment [6] worked out at 82.3%.
For the molecule `COc1cc(/C=C/C(=O)CC(=O)/C=C/c2ccc(O)c(OC)c2)ccc1O` [CURCUMIN], the IC50 against Prostaglandin E synthase and in the experiment with Monocyte was 1.2 µM in each case.
